Screening results: PubChem BioAssay, Broad Institute
Rows were chosen to be rich in hits. Some 2.6% of all compounds tested hit in one or more screens of this group.
miR122 inh: blocks miR-122 activity in Huh7 sensor cells; Huh7 miR-122 Renilla luciferase sensor, 48 h; neutral wells = 0, positive control = 100; activation (reporter increase), % at 12.5 µM; 0.3% of 340,000 active;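 active means mean replicate activation score at least 90 and every replicate individually at or above 90; inconclusive means only one of the two criteria met; inactive means neither criterion met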;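 further: higher luciferase means less miR-122 activity so hits act as miR-122 inhibitors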
rRNA inh HTS: selective bacterial rRNA inhibition in E. coli; E. coli WT GFP vs humanized-ribosome RFP mutants, fluorescence, 24 h; stronger effect = lower value; DMSO median 0, no signal -100; GFP signal change (wild-type ribosome), % (no concentration beside the values); 1.6% of 350,000 active; AID 720706;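 active means significant combined selectivity score with lowered wild-type GFP, culture density cut under 30%, mutant RFP and density less affected; inactive means any of these conditions unmet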
S100A4 inh HTS: inhibitors of human S100A4 binding to myosin IIA peptide; 0.14% of 360,000 active; AID 652163; P26447; S100A4/TAMRA-MyoIIA peptide fluorescence polarization; inhibition, % at 10.7 µM;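 active means mean inhibition of at least 70% across replicates, with every replicate also reaching that level; inconclusive means mean inhibition reaches 70% but some replicates fall short; inactive means mean inhibition below 70%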
Target sequence (P26447 whole entry, looked up): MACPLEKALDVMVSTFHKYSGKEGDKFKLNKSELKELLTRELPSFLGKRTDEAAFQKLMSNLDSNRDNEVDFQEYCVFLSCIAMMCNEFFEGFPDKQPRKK
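Material: S100A4 monomer protein / Buffer or medium: 50 mM HEPES pH 7.2, 10 mM CaCl2, 100 mM KCl / Times: 5 min incubation before reading / Benchmarks: neutral control DMSO, positive control TFP / Reagent: labelled myosin peptide probe, 5 nM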
Vif inh: blocks HIV Vif function; HEK293T cells, Vif self-association by quenched fluorescence, imaging, 24 h; 0.35% of 340,000 active; inhibition, % at 7.49 µM; in the data active means inhibition above about 50%, passing the limit was not always enough; inconclusive means no clear call, values can overlap the other calls; inactive means below about 31%
FN deposition inh: fibronectin deposition inhibition; AH1F fibroblasts, Alexa488-fibronectin deposition fluorescence, overnight; inhibition, % at 12.6 µM; 0.086% of 350,000 active;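 active means mean inhibition across replicates of 30% or more, regardless of how many single replicates reach that level; inconclusive means mean under 30% yet at least half of replicates reach 30%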
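Material: AH1F fibroblasts assembling fluorescent fibronectin matrix; amount: 10000 AH1F cells/well; medium: DMEM, 2% serum; reagent: Alexa488-fibronectin, 24 nM final in well; dosing: single compound dose, delivered by pin transfer; incubation: 1 h adhesion, overnight exposure; detection: fluorescence after three HBSS washes, excitation 485 nm, emission 525 nm; measure: fibronectin deposition inhibition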
HIV Env fusion: inhibitors of HIV Env-mediated cell fusion; HeLa-JRFL Env/CEM21 cell fusion, luciferase; inhibition, % at 12.3 µM; 1.1% of 360,000 active; AID 651610;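 active means mean replicate inhibition score of at least 50 and every replicate individually at or above 50; inconclusive means only one of the two criteria met; inactive means mean below 50 and not all replicates reaching 50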
A number is an active result; n = inactive; u = inconclusive; x = no result given; + = active, no number.

SMILES | miR122 inh | rRNA inh HTS | S100A4 inh HTS | Vif inh | FN deposition inh | HIV Env fusion
CCOC(=O)Cn1c(S(=O)(=O)Cc2ccc(Cl)cc2)nc(-c2ccccc2)c1-c1ccccc1 | n | x | x | n | n | 114
O=C(Nc1cccc(-c2nc3ccccc3[nH]2)c1)c1cccc(NC(=O)c2ccco2)c1 | n | x | x | 72 | x | n
CCCCn1c(SCC(=O)Nc2ccc3c(c2)OCO3)nc2c1c(=O)n(C)c(=O)n2C | n | x | x | n | x | 79
CC(C)C1Nc2ccc(C(=O)NCCCN3CCOCC3)cc2NC1=O (stereo unspecified) | x | x | x | 55 | x | x
Cc1ccc(S(=O)(=O)N(C)c2ccc(C(=O)N3CCN(Cc4ccc5c(c4)OCO5)CC3)cc2)cc1 | x | x | x | n | x | 83
CCN1CCN(C(=O)CS(=O)(=O)Cc2nc(-c3ccccc3C)oc2C)CC1 | n | n | n | n | n | n
Cc1cc(=O)oc2cc(OCc3cc4c(cc3Cl)OCO4)ccc12 | n | x | x | 40 | x | x
COc1ccc(-c2csc(NC(=O)CC(NC(C)=O)c3ccccc3)n2)cc1OC (stereo unspecified) | n | -27.7 | n | n | n | n
CN(C)c1ccc(C(=O)c2ccc(N(C)C)c3ccccc23)cc1 | u | x | x | 78 | x | x
COc1ccccc1OCC(=O)c1[nH]c(C)c(C(C)=O)c1C | n | x | x | n | x | 74
COc1ccc(NC(=O)Nc2ccc3c(c2)C(=O)N([C@H](C)CO)C[C@H](C)[C@@H](CN(C)S(=O)(=O)c2ccc(OC)cc2)OCCCC[C@@H](C)O3)cc1 | n | n | x | x | n | n
C=CCn1c(SCC(=O)c2ccc(O)c(O)c2)nnc1-c1cccc(Cl)c1 | n | n | n | n | n | n
COCCNC(=O)CSc1nc2ccccc2c(=O)n1CC1CCCO1 (stereo unspecified) | 286 | x | x | n | n | n
Cc1ccc(NCCC(=O)c2cccs2)cc1Cl | n | x | x | n | n | n
COc1cc(OC)cc(C(=O)NC(=S)N2CCCCCC2)c1 | x | -31 | n | n | n | n
C[C@@H]1CN([C@H](C)CO)C(=O)c2cc(-c3ccc(F)cc3)cnc2O[C@H]1CN(C)C(=O)c1ccccc1F | n | n | n | x | n | n
COc1ccc(C2c3ccsc3CCN2C(C)=O)cc1 (stereo unspecified) | n | n | n | n | n | n
COc1ccc2nc(NC(=O)C3CCN(S(=O)(=O)c4cccc5nsnc45)CC3)sc2c1 | n | x | x | n | n | 80
CCCOc1ccc(/C=C/C(=O)Nc2ccc([N+](=O)[O-])cc2)cc1 | n | x | x | x | n | 68
O=C(Nc1ccccc1)c1nc[nH]c1C(=O)NCCCNC(=O)c1[nH]cnc1C(=O)Nc1ccccc1 | n | n | n | n | n | n
CCCN1[C@H](C(=O)NCC2CC2)[C@@H](CO)[C@@H]2Cn3c(ccc(-c4ccccc4)c3=O)[C@@H]21 | n | n | n | x | x | x
CCc1ccc(C2=NNC(=Nc3cccc(S(=O)(=O)N(C)C)c3)SC2)cc1 | x | n | n | n | n | 80.0
COc1ccc(S(=O)(=O)Nc2ccc3c(c2)C(=O)N([C@@H](C)CO)C[C@H](C)[C@H](CN(C)Cc2ccc(Cl)c(Cl)c2)OCCCC[C@@H](C)O3)cc1 | n | n | x | x | x | n
CCOc1ccc(OCC)c(NC(=O)CSc2nnnn2CC)c1 | n | x | x | n | n | n
c1ccc(-c2nc3c4ccccc4ccn3c2CN2CCOCC2)cc1 | n | -29 | n | n | n | n
SMILES | miR122 inh | rRNA inh HTS | S100A4 inh HTS | Vif inh | FN deposition inh | HIV Env fusion
C[C@H]1CN([C@@H](C)CO)C(=O)c2cc(NC(=O)Cc3cn(C)c4ccccc34)ccc2O[C@@H]1CN(C)C(=O)Nc1ccc(F)cc1 | n | n | n | x | n | x
COc1ccccc1NS(=O)(=O)c1cc(NC(=O)CCC2CCCC2)ccc1N1CCOCC1 | 119.0 | n | n | n | n | n
O=C(c1ccc2c(=O)n(C3CCCC3)c(=S)[nH]c2c1)N1CCCCCC1 | x | -27.8 | n | n | x | n
O=C(NCCc1ccccc1)c1ccc(-c2ccccc2C(F)(F)F)o1 | x | n | n | x | n | n
C[C@H](CO)N1C[C@H](C)[C@@H](CN(C)C(=O)C2CC2)Oc2cc(-c3ccc(C(=O)N(C)C)cc3)ccc2S1(=O)=O | n | n | x | x | x | n
CC(C)CC#Cc1ccc2c(c1)O[C@H](CN(C)C(=O)Nc1ccccc1)[C@H](C)CN([C@H](C)CO)S2(=O)=O | n | n | n | x | n | n
O=C1CN(S(=O)(=O)Cc2ccccc2)C[C@@H]2[C@H](c3ccc(C#Cc4cccnc4)cc3)[C@@H](CO)N12 | x | n | n | x | x | x
